For data set [1], the target named is T1, Indoleamine 2,3-dioxygenase 1 (Homo sapiens, UniProt P14902).
Data set [2] concerns the target Indoleamine 2,3-dioxygenase 1 (Mus musculus, UniProt P28776). The data set can be described thus: Inhibition of mouse recombinant IDO expressed in mouse P815B cells assessed as blockade of tryptophan degradation by HPLC. It counts as cell-based.
The nature of data set [3]: Cytotoxicity against mouse P815B cells expressing mouse recombinant IDO by MTT assay. Particulars: read-out: LD50 (the source's name); call rule not given here. Format: cell-based. The method in brief:
(§1)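 Cells (2 × 10⁵/well) incubated 8 h at 37 °C in HBSS with 80 μM L-Trp and compound titrated 0.312–80 μM or 1.56–400 μM. Supernatant was removed; the remaining cells received culture medium (Iscove, 10% FCS, amino acids) plus MTT for 3-4 h at 37 °C.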

The nature of data set [4]: Cytotoxicity against mouse P815B cells expressing mouse recombinant TDO by MTT assay. It counts as cell-based. The note with it: for CC50: mouse, P815B cells expressing mouse recombinant TDO, read-out: LD50 (the source's name). The procedure, abridged: as §1
In data set [5] the target is Tryptophan 2,3-dioxygenase (Mus musculus, UniProt P48776). As to the kind of experiment: Inhibition of mouse recombinant TDO expressed in mouse P815B cells assessed as blockade of tryptophan degradation by HPLC. Format: cell-based.
The nature of data set [6]: (§2) Cytotoxicity against HEK293 cells expressing human recombinant IDO by MTT assay. It counts as cell-based. Particulars: human, HEK293 cells expressing human recombinant IDO; read-out: LD50 (the source's name). The procedure, abridged:
as §1

Data set [7] addresses T1, Indoleamine 2,3-dioxygenase 1. As to the kind of experiment: Inhibition of human recombinant IDO expressed in HEK293 cells assessed as blockade of tryptophan degradation by HPLC. Format: cell-based.
In data set [8] the test system is HEK293. The data set is described as §2. It counts as cell-based. The note with it: Homo sapiens, HEK293. The method in brief: as §1

T1 sequence (P14902 whole entry): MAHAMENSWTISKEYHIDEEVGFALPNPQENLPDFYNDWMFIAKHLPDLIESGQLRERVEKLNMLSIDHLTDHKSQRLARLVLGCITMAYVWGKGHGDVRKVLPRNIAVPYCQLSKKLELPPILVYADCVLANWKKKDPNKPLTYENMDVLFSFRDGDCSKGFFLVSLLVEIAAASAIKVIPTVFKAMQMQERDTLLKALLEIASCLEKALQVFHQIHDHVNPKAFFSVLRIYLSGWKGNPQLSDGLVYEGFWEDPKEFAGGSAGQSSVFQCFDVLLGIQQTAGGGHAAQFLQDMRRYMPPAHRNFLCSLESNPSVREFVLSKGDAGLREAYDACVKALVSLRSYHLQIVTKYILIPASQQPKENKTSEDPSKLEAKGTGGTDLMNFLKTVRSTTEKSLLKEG
Chain of Tryptophan 2,3-dioxygenase (P48776 whole entry): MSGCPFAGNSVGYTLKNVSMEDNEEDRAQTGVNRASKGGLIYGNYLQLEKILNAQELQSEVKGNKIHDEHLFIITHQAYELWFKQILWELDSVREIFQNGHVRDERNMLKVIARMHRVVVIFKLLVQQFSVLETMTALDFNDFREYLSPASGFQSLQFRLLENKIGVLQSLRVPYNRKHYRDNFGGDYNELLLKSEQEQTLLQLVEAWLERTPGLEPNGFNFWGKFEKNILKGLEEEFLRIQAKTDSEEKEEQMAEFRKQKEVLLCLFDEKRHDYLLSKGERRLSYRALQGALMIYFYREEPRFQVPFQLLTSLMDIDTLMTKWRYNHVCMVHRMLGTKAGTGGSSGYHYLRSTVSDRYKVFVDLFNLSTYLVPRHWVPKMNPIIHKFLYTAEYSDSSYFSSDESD
Chain of Indoleamine 2,3-dioxygenase 1 (Mus musculus, UniProt P28776) (P28776 whole entry): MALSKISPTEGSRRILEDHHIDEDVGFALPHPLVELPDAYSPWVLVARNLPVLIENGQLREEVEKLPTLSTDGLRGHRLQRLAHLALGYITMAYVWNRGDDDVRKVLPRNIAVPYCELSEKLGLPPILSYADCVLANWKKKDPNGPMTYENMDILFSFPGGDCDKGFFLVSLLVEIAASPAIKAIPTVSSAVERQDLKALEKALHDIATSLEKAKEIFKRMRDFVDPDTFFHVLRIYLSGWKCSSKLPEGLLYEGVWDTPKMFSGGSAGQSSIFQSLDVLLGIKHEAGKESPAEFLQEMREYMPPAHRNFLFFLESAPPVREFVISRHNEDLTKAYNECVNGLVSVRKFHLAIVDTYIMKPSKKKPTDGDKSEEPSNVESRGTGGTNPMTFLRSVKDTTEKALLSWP

Regarding `O=C(Nc1ccc(O)c2ccccc12)[C@@H]1CCCN1`, the IC50 in data set [1] (read-out: IC50) is 200 µM.

Regarding `Nc1ccc(O)c2ccccc12`, the concentration for half-maximal inhibition (IC50) in data set [1] (read-out: IC50) was 6 µM; in data set [2] (p815b) it was “Not Active”. The CC50 in data set [3] was determined as 2 µM.

In the case of `Nc1ccc(O)c2ncccc12`, the IC50 was 3 µM in data set [1] (read-out: IC50), 1 µM in data set [2] (read-out: IC50) and 5 µM in data set [5]. Further, the values for the CC50 in data set [4] and in data set [3] were 5 µM and 2.5 µM, respectively.

On to `OC1c2ccccc2-c2ccccc21`, for which the IC50 in data set [1] (read-out: IC50) was greater than 1000 µM.

As to `Nc1nc(-c2ccccc2)cs1`, in data set [1] (read-out: IC50), the IC50 was determined as 1000 µM.

Turning to `CCCNc1ccc(O)c2ccccc12`, the IC50 is 4.5 µM in data set [1] (read-out: IC50) and “Not Active” in data set [2] (p815b). Also, in data set [3], the CC50 turned out to be 20 µM.

Consider `SC1Nc2ccccc2N1`, for which the half-maximal inhibitory concentration (IC50) entry in data set [1] is listed as “Not Active”.

Turning to `CCC(CC)Nc1ccc(O)c2ccccc12`, in data set [1] (read-out: IC50), the IC50 was 3.5 µM.

As for `c1ccc(-c2cnn[nH]2)cc1`, the CC50 is greater than 400 µM in data set [4], greater than 400 µM in data set [6] and greater than 80 µM in data set [3]. The IC50 in data set [2] (read-out: IC50) is 5 µM; in data set [5] it was greater than 400 µM.

On to `OCCOc1ccc(O)c2ccccc12`, for which the IC50 in data set [1] (read-out: IC50) amounted to 12.5 µM.

Regarding `CN(C)CSC1Nc2ccccc2S1` (centres undefined), the IC50 in data set [1] (read-out: IC50) amounted to 50 µM.

In the case of `OC1Cc2ccccc2N1` (centres undefined), the IC50 result in data set [1] is on record as “Not Active”.

Take `O=C1c2ccccc2-c2ccccc21`: the IC50 in data set [1] (read-out: IC50) is greater than 200 µM.

For the compound `Nc1ccc2c(c1)SC(S)N2` (centres undefined), the IC50 entry in data set [1] is on record as “Not Active”.

In the case of `Oc1ccc(NCc2ccccc2)c2ccccc12`, the concentration for half-maximal inhibition (IC50) in data set [1] (read-out: IC50) stood at 2.5 µM.

Turning to `Oc1ccc(O)c2ccccc12`, the CC50 in data set [4] was found to be 10 µM; in data set [6], 40 µM; in data set [3], 40 µM. Further, in data set [5], the IC50 was greater than 10 µM.

For the compound `C[C@H](N)C(=O)Nc1ccc(O)c2ccccc12`, the IC50 in data set [1] (read-out: IC50) is 60 µM.

With `SC1Nc2ccccc2S1` (centres undefined), the IC50 was 50 µM in data set [1] (read-out: IC50), 7 µM in data set [7], 20 µM in data set [2] (read-out: IC50) and greater than 80 µM in data set [5]. For the same compound, the LD50 is greater than 80 µM in data set [4] (Mus musculus, P815B) and greater than 80 µM in data set [8]. Besides, the CC50 in data set [3] is greater than 80 µM.

Regarding `CCC(CC)/N=C1/C=C(C2=C/C(=N\C(CC)CC)c3ccccc3C2=O)C(=O)c2ccccc21`, the IC50 in data set [1] (read-out: IC50) was 0.52 µM; in data set [7], 50 µM; in data set [2] (read-out: IC50) it was greater than 200 µM; in data set [5], greater than 50 µM. Further, the figures for the CC50 in data set [4], in data set [6] and in data set [3] were 100 µM, greater than 400 µM and 200 µM, respectively.

As to `OC1Nc2ccccc2N1`, the IC50 entry in data set [1] is recorded as “Not Active”.

As for `N[C@@H](CO)C(=O)Nc1ccc(O)c2ccccc12`, the IC50 in data set [1] (read-out: IC50) stood at 400 µM.

Consider `Oc1cccc2[nH]c3ccccc3c12`, for which the IC50 in data set [1] (read-out: IC50) worked out at 400 µM.

For `CC(C)/N=C1/C=C(C2=C/C(=N\C(C)C)c3ccccc3C2=O)C(=O)c2ccccc21`, the IC50 in data set [1] (read-out: IC50) is 0.45 µM; in data set [7] it was 25 µM; in data set [2] (read-out: IC50), greater than 50 µM; in data set [5] it was greater than 50 µM. Also, the figures for the CC50 in data set [4], in data set [6] and in data set [3] were 100 µM, 50 µM and 50 µM, respectively.

For the compound `CCN(CC)CCNc1ccc(O)c2ccccc12`, the IC50 in data set [1] (read-out: IC50) was 3 µM.

For `CN(C)CSc1nc(-c2ccccc2)cs1`, the half-maximal inhibitory concentration (IC50) in data set [1] (read-out: IC50) was greater than 1000 µM.

Turning to `C[C@@H](N)C(=O)Nc1ccc(O)c2ccccc12`, the IC50 in data set [1] (read-out: IC50) amounted to 90 µM.

On to `CN1c2ccccc2SC1S` (centres undefined), for which, in data set [1], the IC50 result was “Not Active”.

With `CC1=C/C(=N\C(C)C)c2ccccc2C1=O`, the IC50 in data set [1] (read-out: IC50) was 0.2 µM; in data set [7], greater than 50 µM; in data set [2] (read-out: IC50), 4 µM; in data set [5] it was 6.3 µM. Moreover, the values for the CC50 in data set [4], in data set [6] and in data set [3] were 10 µM, 50 µM and 15 µM, respectively.

Regarding `CN(C)c1ccc(O)c2ccccc12`, the IC50 in data set [1] (read-out: IC50) was found to be 1000 µM.

`CNc1ccc(O)c2ccccc12`: the IC50 in data set [1] (read-out: IC50) came out at 12.5 µM.

As to `CSC1Nc2ccccc2S1` (centres undefined), in data set [1], the IC50 result was “Not Active”.

As for `CCNc1ccc(O)c2ncccc12`, the values for the IC50 in data set [1] (read-out: IC50) and in data set [2] (p815b) were 40 µM and “Not Active”, respectively. Moreover, the CC50 in data set [3] turned out to be 20 µM.

As for `c1cc(-c2cnn[nH]2)ccn1`, the IC50 in data set [1] (read-out: IC50) is 5 µM; in data set [2] (p815b), “Not Active”. The CC50 in data set [3] was 200 µM.

As to `NCC(=O)Nc1ccc(O)c2ccccc12`, the IC50 in data set [1] (read-out: IC50) was determined as 105 µM.

Consider `OC1Nc2ccccc2S1` (centres undefined), for which the IC50 entry in data set [1] is “Not Active”.

As for `Nc1ccc(Nc2ccccc2)cc1`, in data set [1] (read-out: IC50), the IC50 was found to be 400 µM.

As for `CC(C)Nc1ccc(O)c2ccccc12`, the IC50 is 2.5 µM in data set [1] (read-out: IC50), 12.5 µM in data set [7], 30 µM in data set [2] (read-out: IC50) and greater than 15 µM in data set [5]. The CC50 was 15 µM in data set [4], 100 µM in data set [6] and greater than 80 µM in data set [3].

For the compound `Oc1cccc2cccnc12` [OXYQUINOLINE], the IC50 in data set [1] (read-out: IC50) was 750 µM.

For the compound `Sc1nc(-c2ccccc2)cs1`, the CC50 in data set [4], in data set [6] and in data set [3] was greater than 80 µM each time. The IC50 in data set [2] (read-out: IC50) was 20 µM; in data set [5], greater than 80 µM.

On to `c1cncc(-c2c[nH]nn2)c1`, for which the IC50 in data set [1] (read-out: IC50) turned out to be 680 µM.

`O=C(c1ccccc1)c1ccccc1` [BENZOPHENONE]: in data set [1] (read-out: IC50), the half-inhibitory concentration (IC50) came out at 1000 µM.

Take `NCCCNc1ccc(O)c2ccccc12`: the half-maximal inhibitory concentration (IC50) in data set [1] (read-out: IC50) was 5 µM.

Take `CC(C)CNc1ccc(O)c2ccccc12`: in data set [1] (read-out: IC50), the IC50 came to 25 µM.

Take `NC1Nc2ccccc2S1` (centres undefined): in data set [1], the IC50 result is on record as “Not Active”.

With `CCNc1ccc(O)c2ccccc12`, the CC50 came to 50 µM in data set [4], 200 µM in data set [6] and 400 µM in data set [3]. Besides, the IC50 in data set [5] is greater than 50 µM.

With `CC(C)Nc1ccc(O)c2ncccc12`, the IC50 was 15 µM in data set [1] (read-out: IC50) and “Not Active” in data set [2] (p815b). In addition, the CC50 in data set [3] is greater than 200 µM.

Consider `Cn1cc(C[C@H](N)C(=O)O)c2ccccc21` [(L)-1-METHYLTRYPTOPHAN], for which the CC50 is greater than 400 µM in data set [4], greater than 400 µM in data set [6] and greater than 1000 µM in data set [3]. Also, in data set [5], the IC50 was greater than 400 µM.

`Oc1ccc(NC2CCCCC2)c2ccccc12`: in data set [1] (read-out: IC50), the IC50 came out at 15 µM.

As for `O=C(c1ccccc1)c1cccc(O)c1`, the IC50 in data set [1] (read-out: IC50) worked out at 500 µM.

Regarding `Oc1ccc(Cl)cc1Cc1cc(Cl)ccc1O` [DICHLOROPHEN], in data set [2] (p815b), the IC50 result is given as “Not Active”. The CC50 in data set [3] stood at 0.2 µM.

Take `NCCNc1ccc(O)c2ccccc12`: the IC50 in data set [1] (read-out: IC50) worked out at 44 µM.

As to `SC1Nc2cc(Cl)ccc2S1` (centres undefined), the IC50 in data set [1] (read-out: IC50) worked out at 50 µM.

As to `COc1ccc(N)c2ccccc12`, the IC50 in data set [1] (read-out: IC50) is 5.5 µM.

For `Nc1ccccc1Oc1ccccc1`, the IC50 in data set [1] (read-out: IC50) was greater than 1000 µM.

With `CC(C)(C)Nc1ccc(O)c2ccccc12`, the figures for the IC50 in data set [1] (read-out: IC50) and in data set [2] (p815b) were 4 µM and “Not Active”, respectively. In addition, the CC50 in data set [3] was 20 µM.

The values above are taken from ChEMBL document CHEMBL1156818, “Rational design of indoleamine 2,3-dioxygenase inhibitors” (J Med Chem, 2010).
